The source made the active and inactive calls. The calls are words filed in the database; no cut-off is given here.
What was measured:
[1] = biological target: T1, Cannabinoid receptor 1 (Homo sapiens, UniProt P21554); assay: Displacement of [3H]-CP-55940 from human recombinant CB1 receptor expressed in HEK293 cells; assay type: cell-based
In short: (§1)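 Radioligand binding with human recombinant CB1 and CB2 receptors. The highest concentration tested was 10 µM, and percent displacement was recorded at that concentration. IC50 and Ki were calculated for each receptor. The selectivity index is Ki(CB1)/Ki(CB2).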

[2] = biological target: T2, Cannabinoid receptor 2 (Homo sapiens, UniProt P34972); assay: Displacement of [3H]-CP-55940 from human recombinant CB2 receptor expressed in HEK293 cells; assay type: cell-based
In short: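 Radioligand binding assay on human recombinant CB2 receptor. The read-out was percent displacement of radioligand at the highest concentration tested. IC50 values were determined, and Ki values were calculated from them.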

[3] = biological target: T2, Cannabinoid receptor 2; assay: Displacement of [3H]-CP-55940 from human recombinant CB2 receptor expressed in HEK293 cells at 10 uM; assay type: cell-based; in short: as §1
[4] = biological target: T3, Fatty-acid amide hydrolase 1 (Rattus norvegicus) (UniProt P97612); assay: Inhibition of FAAH-mediated [14C]anandamide hydrolysis in rat brain membrane assessed as [14C]-ethanolamine production up to 50 uM after 30 mins by scintillation counting; assay type: cell membranes
T3 sequence (whole entry): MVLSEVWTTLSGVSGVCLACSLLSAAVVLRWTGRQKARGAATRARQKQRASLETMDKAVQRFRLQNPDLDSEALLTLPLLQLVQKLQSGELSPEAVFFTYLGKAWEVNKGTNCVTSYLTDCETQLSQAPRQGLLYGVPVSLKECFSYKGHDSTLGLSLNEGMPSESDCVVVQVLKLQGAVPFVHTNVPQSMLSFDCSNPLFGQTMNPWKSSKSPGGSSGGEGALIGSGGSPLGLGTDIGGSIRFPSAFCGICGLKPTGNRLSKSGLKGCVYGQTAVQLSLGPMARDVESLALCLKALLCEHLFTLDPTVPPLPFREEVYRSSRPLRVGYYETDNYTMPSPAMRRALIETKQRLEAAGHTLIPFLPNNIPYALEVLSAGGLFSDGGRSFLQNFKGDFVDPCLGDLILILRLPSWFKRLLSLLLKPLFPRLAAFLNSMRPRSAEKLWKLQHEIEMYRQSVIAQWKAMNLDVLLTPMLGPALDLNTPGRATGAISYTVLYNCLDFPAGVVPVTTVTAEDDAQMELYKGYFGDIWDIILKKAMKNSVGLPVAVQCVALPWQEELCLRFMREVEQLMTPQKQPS

[5] = biological target: T1, Cannabinoid receptor 1; assay: Displacement of [3H]-CP-55940 from human recombinant CB1 receptor expressed in HEK293 cells at 10 uM; assay type: cell-based; in short: as §1
[6] = species on record: Homo sapiens; assay: Selectivity index, ratio of Ki for human recombinant CB1 receptor to Ki for human recombinant CB2 receptor; in short: as §1

T2 sequence (P34972 whole entry): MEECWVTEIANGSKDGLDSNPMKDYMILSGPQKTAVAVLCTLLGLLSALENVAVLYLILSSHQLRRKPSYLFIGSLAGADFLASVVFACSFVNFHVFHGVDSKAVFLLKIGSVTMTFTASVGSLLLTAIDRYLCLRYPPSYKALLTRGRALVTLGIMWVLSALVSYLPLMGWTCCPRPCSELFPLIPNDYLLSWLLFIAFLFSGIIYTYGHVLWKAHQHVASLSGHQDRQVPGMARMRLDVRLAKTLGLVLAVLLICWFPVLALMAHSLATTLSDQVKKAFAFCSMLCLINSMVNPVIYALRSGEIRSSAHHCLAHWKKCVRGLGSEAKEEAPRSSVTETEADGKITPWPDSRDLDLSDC
T1 sequence (P21554 whole entry): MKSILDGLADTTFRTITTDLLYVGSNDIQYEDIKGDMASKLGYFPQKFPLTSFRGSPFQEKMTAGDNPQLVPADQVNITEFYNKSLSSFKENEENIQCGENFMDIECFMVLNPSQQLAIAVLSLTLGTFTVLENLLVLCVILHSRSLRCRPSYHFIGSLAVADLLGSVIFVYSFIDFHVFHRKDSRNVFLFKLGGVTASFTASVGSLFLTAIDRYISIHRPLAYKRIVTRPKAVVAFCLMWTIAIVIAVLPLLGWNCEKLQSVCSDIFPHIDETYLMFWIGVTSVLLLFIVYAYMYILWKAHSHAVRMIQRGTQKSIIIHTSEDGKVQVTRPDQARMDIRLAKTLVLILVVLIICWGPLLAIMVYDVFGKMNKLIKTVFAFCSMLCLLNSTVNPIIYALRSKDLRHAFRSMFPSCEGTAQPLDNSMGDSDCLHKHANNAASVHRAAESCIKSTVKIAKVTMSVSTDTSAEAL

Row | Structure (SMILES) | IC50 [1] | Ki [1] | IC50 [2] | Ki [2] | Activity [3] | inhibition [4] | Activity [5] | Ratio Ki [6]
1 | CCOC(=O)CNC(=O)CCCC(=O)/C=C/c1ccc2ccccc2c1 | > 10 µM | > 10 µM | > 10 µM | > 10 µM | 41.7% | inactive | 41.5% | –
2 | O=C(O)CCC(=O)/C=C/c1ccc2ccccc2c1 | > 10 µM | > 10 µM | > 10 µM | > 10 µM | 13.7% | inactive | 11.8% | –
3 | O=C(/C=C/c1ccc2ccccc2c1)CCCC(=O)NCCO | > 10 µM | > 10 µM | 4.08 µM | 1.03 µM | 72% | inactive | 4.58% | > 9.71
4 | O=C(O)CCCC(=O)/C=C/c1ccc2ccccc2c1 | > 10 µM | > 10 µM | > 10 µM | > 10 µM | 23.4% | inactive | 21.5% | –
5 | O=C(/C=C/c1ccc2ccccc2c1)CCCC(=O)N1CCCCC1 | > 10 µM | > 10 µM | > 10 µM | > 10 µM | 36.8% | inactive | 34% | –
6 | O=C(/C=C/c1ccc2ccccc2c1)CCC(=O)Nc1ccc(O)cc1 | > 10 µM | > 10 µM | > 10 µM | > 10 µM | < 50% | inactive | < 50% | –
7 | O=C(CCC(=O)N1CCOCC1)c1ccc(-c2ccccc2)cc1 | > 10 µM | > 10 µM | > 10 µM | > 10 µM | 14.9% | inactive | 12.2% | –
8 | O=C(/C=C/c1ccc2ccccc2c1)CCCC(=O)NC1CC1 | > 10 µM | > 10 µM | 8.02 µM | 2.04 µM | 56.7% | inactive | 15.3% | > 4.9
9 | COc1ccc(/C=C/C(=O)CCC(=O)N2CCCCC2)cc1OC | > 10 µM | > 10 µM | > 10 µM | > 10 µM | 50% | inactive | < 50% | –
10 | O=C(CCC(=O)NCCO)CCc1ccc(-c2ccccc2)cc1 | > 10 µM | > 10 µM | 8.85 µM | 2.25 µM | 53% | inactive | 10.9% | > 4.44
11 | COc1ccc(/C=C/C(=O)CCC(=O)Nc2ccc(O)cc2)cc1 | > 10 µM | > 10 µM | > 10 µM | > 10 µM | < 50% | inactive | < 50% | –
12 | O=C(/C=C/c1ccc2ccccc2c1)CCC(=O)NCCO | > 10 µM | > 10 µM | 1 µM | 1.03 µM | 56.5% | inactive | 0% | > 4.41
13 | O=C(/C=C/c1ccc2ccccc2c1)CCC(=O)NC1CC1 | > 10 µM | > 10 µM | > 10 µM | > 10 µM | 35.6% | inactive | 3.25% | –
14 | C[C@H](CO)NC(=O)CCC(=O)/C=C/c1ccc2ccccc2c1 | > 10 µM | > 10 µM | > 10 µM | > 10 µM | 38.3% | inactive | 2.48% | –
15 | O=C(/C=C/c1ccc2ccccc2c1)CCC(=O)N(CCO)CCO | > 10 µM | > 10 µM | > 10 µM | > 10 µM | 27.3% | inactive | 1.81% | –
16 | CCOC(=O)CNC(=O)CCC(=O)/C=C/c1ccc2ccccc2c1 | > 10 µM | > 10 µM | 9.82 µM | 2.5 µM | 54.6% | inactive | 5.73% | > 4
17 | COc1ccc(/C=C/C(=O)CCC(=O)NCCO)cc1OC | > 10 µM | > 10 µM | > 10 µM | > 10 µM | < 50% | inactive | < 50% | –
18 | O=C(/C=C/c1ccc(-c2ccccc2)cc1)CCC(=O)NCCO | > 10 µM | > 10 µM | > 10 µM | > 10 µM | 46.1% | inactive | 5.25% | –
19 | O=C(/C=C/c1ccc2ccccc2c1)CCC(=O)N1CCCCC1 | > 10 µM | > 10 µM | > 10 µM | > 10 µM | < 50% | inactive | < 50% | –
20 | C[C@@H](CO)NC(=O)CCCC(=O)/C=C/c1ccc2ccccc2c1 | > 10 µM | > 10 µM | > 10 µM | > 10 µM | 37.7% | inactive | > 10% | –
